Tests used:
NCI-H520 = assay: Antiproliferative activity against human FGFR1-amplified NCI-H520 cells after 7 days by SRB assay; settings: NCI-H520, 168 h
SW780 = assay: Antiproliferative activity against human FGFR3-amplified SW780 cells after 5 days by SRB assay; settings: SW780, 120 h
[1] = Antiproliferative activity against human FGFR2-amplified SUM52 cells after 5 days by SRB assay; settings: SUM52, 120 h
[2] = target: Fibroblast growth factor receptor 3 (Homo sapiens, UniProt P22607); assay: Inhibition of human recombinant His-tagged FGFR3 cytoplasmic domain (399 to 806 residues) expressed in baculovirus using Tyr-4 peptide after 1 hr by FRET-based Z'-Lyte assay
[3] = target: Fibroblast growth factor receptor 4 (Homo sapiens, UniProt P22455); assay: Inhibition of human recombinant His-tagged FGFR4 cytoplasmic domain ([…] residues) expressed in baculovirus using Tyr-4 peptide after 1 hr by FRET-based Z'-Lyte assay
L02 = assay: Cytotoxicity against human HL7702 cells assessed as cell viability after 72 hrs by CCK-8 assay; assay type: cell-based; settings: L02, 72 h
Outline: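 Log-phase HL7702 cells were plated at ~3000 cells/well and treated 24 h later with compound or vehicle for 72 h. CCK-8 was added for 3 h and OD450 minus OD650 measured. Viability = (As−Ac)/(Ab−Ac)×100, with Ac a cell-free blank and Ab the vehicle control.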

PC-9 = assay: Antiproliferative activity against human PC9 cells after 5 days by SRB assay; assay type: functional, cell-based; settings: PC-9, 120 h
Outline: (§1)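 Grown in α-MEM + 5% FBS at 37 °C, 5% CO2. Seeding per well: 3000 (H661), 1000 (PC9), 400 (H460, H1299), attached overnight. Cells were dosed with a 3-fold serial dilution from DMSO stocks for 5 days. Then cold TCA fixation, 0.4% SRB staining, solubilisation in 10 mM Tris pH 10.5, absorbance at 490 nm. IC50 was derived from the curves.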

NCI-H661 = assay: Antiproliferative activity against human NCI-H661 cells after 5 days by SRB assay; assay type: functional, cell-based; settings: NCI-H661, 120 h; outline: as §1
NCI-H460 = assay: Antiproliferative activity against human NCI-H460 cells after 5 days by SRB assay; assay type: functional, cell-based; settings: NCI-H460, 120 h; outline: as §1
NCI-H1299 = assay: Antiproliferative activity against human NCI-H1299 cells after 5 days by SRB assay; assay type: functional, cell-based; settings: NCI-H1299, 120 h; outline: as §1

Fibroblast growth factor receptor 4, sequence (P22455 whole entry, the tested form may be a part): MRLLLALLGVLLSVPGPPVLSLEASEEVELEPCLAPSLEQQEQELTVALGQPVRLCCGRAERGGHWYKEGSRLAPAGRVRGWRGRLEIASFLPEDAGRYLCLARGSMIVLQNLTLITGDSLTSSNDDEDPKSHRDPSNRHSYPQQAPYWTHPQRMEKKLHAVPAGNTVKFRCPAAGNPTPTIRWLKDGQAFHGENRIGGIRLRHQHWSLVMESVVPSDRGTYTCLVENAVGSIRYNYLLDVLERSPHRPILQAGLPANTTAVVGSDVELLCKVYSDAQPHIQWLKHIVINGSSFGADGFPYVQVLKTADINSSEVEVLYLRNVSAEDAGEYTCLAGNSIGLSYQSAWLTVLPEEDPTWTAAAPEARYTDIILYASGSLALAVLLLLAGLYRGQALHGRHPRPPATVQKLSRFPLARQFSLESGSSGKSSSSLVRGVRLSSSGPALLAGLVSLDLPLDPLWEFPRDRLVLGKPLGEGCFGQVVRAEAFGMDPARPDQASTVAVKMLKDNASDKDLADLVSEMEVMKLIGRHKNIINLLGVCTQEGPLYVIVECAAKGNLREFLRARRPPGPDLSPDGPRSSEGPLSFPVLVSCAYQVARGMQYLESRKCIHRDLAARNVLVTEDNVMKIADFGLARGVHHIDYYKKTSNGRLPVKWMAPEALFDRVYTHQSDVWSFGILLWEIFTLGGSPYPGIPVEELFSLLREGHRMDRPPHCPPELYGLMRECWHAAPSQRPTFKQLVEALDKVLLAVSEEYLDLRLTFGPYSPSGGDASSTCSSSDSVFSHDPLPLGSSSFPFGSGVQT
Fibroblast growth factor receptor 3, sequence (P22607 whole entry, the tested form may be a part): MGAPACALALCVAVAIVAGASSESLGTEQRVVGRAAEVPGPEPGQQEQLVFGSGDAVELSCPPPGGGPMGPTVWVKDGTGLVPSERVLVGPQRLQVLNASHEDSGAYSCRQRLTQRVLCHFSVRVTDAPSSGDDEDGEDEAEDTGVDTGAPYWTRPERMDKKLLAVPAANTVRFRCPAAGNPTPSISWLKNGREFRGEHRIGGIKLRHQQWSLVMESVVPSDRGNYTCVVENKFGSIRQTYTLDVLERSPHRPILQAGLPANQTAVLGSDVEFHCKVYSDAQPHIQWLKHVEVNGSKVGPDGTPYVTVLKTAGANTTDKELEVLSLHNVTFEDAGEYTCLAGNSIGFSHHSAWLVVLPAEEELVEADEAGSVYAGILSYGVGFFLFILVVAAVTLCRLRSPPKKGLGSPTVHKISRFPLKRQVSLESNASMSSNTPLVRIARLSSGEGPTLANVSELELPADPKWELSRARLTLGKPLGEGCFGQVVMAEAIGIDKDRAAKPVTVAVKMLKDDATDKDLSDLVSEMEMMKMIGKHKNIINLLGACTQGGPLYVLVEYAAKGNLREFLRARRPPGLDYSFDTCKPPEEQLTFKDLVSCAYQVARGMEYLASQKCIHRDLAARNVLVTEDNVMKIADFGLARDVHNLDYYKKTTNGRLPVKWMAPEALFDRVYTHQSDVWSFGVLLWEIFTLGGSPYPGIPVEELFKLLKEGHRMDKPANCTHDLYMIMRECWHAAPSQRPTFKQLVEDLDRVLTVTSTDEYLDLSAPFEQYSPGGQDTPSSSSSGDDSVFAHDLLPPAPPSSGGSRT

SMILES	IC50 (NCI-H520)	IC50 (SW780)	IC50 [1]	other results
COc1cc(OC)c(Cl)c(N2Cc3cnc(NC4CCOCC4)nc3N(C3CCN(C(=O)/C=C/CN(C)C)CC3)C2=O)c1Cl	7.82 nM	3.34 nM	0.57 nM	–
COc1cc(OC)c(Cl)c(N2Cc3cnc(N(C)C)nc3N(C3CCN(C(=O)/C=C/CN(C)C)CC3)C2=O)c1Cl	2420 nM	570 nM	224 nM	IC50 [2]: > 1000 nM; IC50 [3]: > 1000 nM
C=CC(=O)Nc1cccc(CN2C(=O)N(c3c(Cl)c(OC)cc(OC)c3Cl)Cc3cnc(NCCCCN(CC)CC)nc32)c1	121 nM	277 nM	2.9 nM	–
COc1cc(OC)c(Cl)c(N2Cc3cnc(Nc4ccccc4)nc3N(C3CCN(C(=O)/C=C/CN(C)C)CC3)C2=O)c1Cl	4.14 nM	9.73 nM	0.65 nM	IC50 (L02): 1890 nM; IC50 (PC-9): 1260 nM; IC50 (NCI-H661): 2750 nM; IC50 (NCI-H460): 1400 nM; IC50 (NCI-H1299): 2480 nM
COc1cc(OC)c(Cl)c(N2Cc3cnc(Nc4cccc(F)c4)nc3N(C3CCN(C(=O)/C=C/CN(C)C)CC3)C2=O)c1Cl	6.5 nM	9 nM	1.1 nM	–
COc1cc(OC)c(Cl)c(N2Cc3cnc(Nc4cccc(C)c4)nc3N(C3CCN(C(=O)/C=C/CN(C)C)CC3)C2=O)c1Cl	5.3 nM	15.1 nM	1.1 nM	–
CCN(CC)CCCCNc1ncc2cc(-c3cc(OC)cc(OC)c3)c(NC(=O)NC(C)(C)C)nc2n1 [PD-173074]	–	84.3 nM	12.3 nM	–
COc1cccc(Nc2ncc3c(n2)N(C2CCN(C(=O)/C=C/CN(C)C)CC2)C(=O)N(c2c(Cl)c(OC)cc(OC)c2Cl)C3)c1	19.3 nM	5.4 nM	1 nM	–
CNc1ncc2c(n1)N(C1CCN(C(=O)/C=C/CN(C)C)CC1)C(=O)N(c1c(Cl)c(OC)cc(OC)c1Cl)C2	56.2 nM	5.2 nM	2 nM	–
COc1cc(OC)c(Cl)c(N2Cc3cnc(NC(C)C)nc3N(C3CCN(C(=O)/C=C/CN(C)C)CC3)C2=O)c1Cl	4.91 nM	12.3 nM	0.65 nM	–
COc1ccccc1Nc1ncc2c(n1)N(C1CCN(C(=O)/C=C/CN(C)C)CC1)C(=O)N(c1c(Cl)c(OC)cc(OC)c1Cl)C2	39.8 nM	27.5 nM	3.3 nM	–
COc1cc(OC)c(Cl)c(N2Cc3cnc(NC4CCOC4)nc3N(C3CCN(C(=O)/C=C/CN(C)C)CC3)C2=O)c1Cl (stereo not drawn)	70 nM	32 nM	4 nM	–
COc1cc(OC)c(Cl)c(N2Cc3cnc(NC4CCCCC4)nc3N(C3CCN(C(=O)/C=C/CN(C)C)CC3)C2=O)c1Cl	13.6 nM	14.5 nM	0.84 nM	–
COc1ccc(Nc2ncc3c(n2)N(C2CCN(C(=O)/C=C/CN(C)C)CC2)C(=O)N(c2c(Cl)c(OC)cc(OC)c2Cl)C3)cc1	3 nM	0.3 nM	0.8 nM	–
